Here are results for 39 molecules from ChEMBL document CHEMBL1146603, “Use of a pharmacophore model to discover a new class of influenza endonuclease inhibitors” (J Med Chem, 2003).

By IC50 is commonly meant the point on the concentration scale where inhibition reaches its midpoint. A low value points to greater potency. The EC50 is the concentration needed to bring the measured effect to its halfway point. In general, inhibition refers to the relative decrease from the control value, in per cent. A high value points to strong suppression.

Test [1] addresses Polymerase acidic protein (Influenza B virus (strain B/Lee/1940), UniProt Q9QLI9). The test is described as follows: Inhibitory concentration against cap-dependent endonuclease activity of influenza B/Lee/40 RNP. In kind it is functional. A digest of the protocol:
(§1)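 Cap-dependent transcription run on a filter plate. 10 nM RNP purified from A/PR/8/34 or B/Lee/40 virus was mixed with 0.01 mg/mL AMV RNA, 50 μM GTP, 50 μM CTP, 500 μM ATP and 5 μM [radiolabeled] UTP. Buffer was 50 mM Tris-HCl pH 8 with 100 mM KCl, 5 mM MgCl₂, 10% DMSO, 5 mM DTT and 0.2 mg/mL BSA. Incubation was 90 min at 31 °C. TCA-precipitated RNA was scintillation-counted. IC50 came from dose–response curves.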

The target in test [2] is Polymerase acidic protein (Influenza A virus (A/Puerto Rico/8/1934(H1N1)), UniProt P03433). The test is described as follows: Inhibitory concentration against cap-dependent endonuclease activity of influenza A/PR/8/34 RNP. In kind it is functional. In short, it runs like this:
as §1

The test system of test [3] is unidentified influenza virus. The test can be described thus: Effective concentration against influenza virus in MDCK cells. In kind it is functional, organism-based. In short, it runs like this:
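Antiviral dose–response read as protection of MDCK cells from influenza virus-induced cell death.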

In test [4] the target is Polymerase acidic protein (Influenza A virus (A/Puerto Rico/8/1934(H1N1)), UniProt P03433). The test is described as follows: Inhibitory concentration against cap-dependent endonuclease activity of influenza virus RNP. In kind it is functional, unidentified influenza virus. In short, it runs like this:
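Gel-based cap-dependent endonuclease assay. 1 nM influenza RNP was incubated with 0.1 nM cap-labeled 20-mer G20 RNA in 50 mM Tris-HCl pH 8 with 1 mM MgCl₂, 20 mM KCl, 1 U/μL RNase inhibitor and 0.3% Triton X-100, for 5 min at 31 °C. Cleavage products were resolved on polyacrylamide gels and quantified by phosphorimager. IC50 came from dose–response curves.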

For test [5], the target named is Polymerase acidic protein (Influenza A virus (A/Puerto Rico/8/1934(H1N1))) (UniProt P03433). The test can be described thus: Percent inhibition of cap-dependent endonuclease activity of influenza virus RNP at 100 uM. In kind it is functional. The following applies: unidentified influenza virus.

Chain of Polymerase acidic protein (Q9QLI9 whole entry): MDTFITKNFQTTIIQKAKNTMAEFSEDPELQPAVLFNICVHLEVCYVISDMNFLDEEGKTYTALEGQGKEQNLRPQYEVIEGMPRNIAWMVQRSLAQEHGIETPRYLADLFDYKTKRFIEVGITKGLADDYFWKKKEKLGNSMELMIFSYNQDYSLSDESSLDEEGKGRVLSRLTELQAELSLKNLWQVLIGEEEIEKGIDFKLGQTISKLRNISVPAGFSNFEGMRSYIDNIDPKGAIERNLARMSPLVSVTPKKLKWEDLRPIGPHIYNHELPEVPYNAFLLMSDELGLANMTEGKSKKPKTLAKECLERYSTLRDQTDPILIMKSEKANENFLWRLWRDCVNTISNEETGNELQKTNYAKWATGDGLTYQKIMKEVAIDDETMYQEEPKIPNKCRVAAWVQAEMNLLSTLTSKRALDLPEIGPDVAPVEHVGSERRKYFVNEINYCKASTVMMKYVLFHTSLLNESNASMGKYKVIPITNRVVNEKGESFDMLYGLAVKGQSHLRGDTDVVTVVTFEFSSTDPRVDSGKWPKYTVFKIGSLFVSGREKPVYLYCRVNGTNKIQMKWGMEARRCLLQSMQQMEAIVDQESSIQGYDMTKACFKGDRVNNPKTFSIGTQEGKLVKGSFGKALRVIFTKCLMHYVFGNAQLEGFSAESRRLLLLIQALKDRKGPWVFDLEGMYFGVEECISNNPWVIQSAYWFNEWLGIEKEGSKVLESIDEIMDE

Turning to `CC(=O)c1c(O)n(O)c2cc(NC(=O)c3ccc4ccccc4c3)ccc12`, the half-maximal inhibitory concentration (IC50) in test [1] was found to be 18 µM; in test [2] it was 9 µM. In test [3], this molecule came in with an EC50 of 21 µM.
For `O=C(O)C(=O)/C=C(\O)c1ccc(C2CCCCC2)cc1`, the IC50 in test [4] turned out to be 5 µM.
On to `O=c1c2nccnc2ncn1O`, for which, in test [4], the IC50 is more than 500 µM.
Molecule `CCC(=O)c1c(O)n(O)c2cc(NC(=O)Nc3ccc(Cl)cc3)ccc12` registered a 50% inhibitory concentration (IC50) in test [2] of 38 µM.
`O=C1Cc2ccccc2CN1O`: the inhibition in test [5] turned out to be 25%. The IC50 in test [4] was determined as 100 µM.
Molecule `CCC(=O)c1c(O)n(O)c2cc(NC(=O)c3ccc(Cl)cc3Cl)ccc12` returned an IC50 in test [2] of 45 µM.
For `O=C(/C=C/c1ccccc1Cl)Nc1ccc2c(C(=O)c3ccccc3)c(O)n(O)c2c1`, the figures for the IC50 in test [1] and in test [2] were 26 µM and 9.5 µM, respectively. Also, in test [3], the EC50 is more than 30 µM.
In the case of `CCC(=O)c1c(O)n(O)c2cc(NC(=O)c3cnc4ccccc4n3)ccc12`, in test [2], the IC50 amounted to 10 µM.
Same read-out and setting: in the case of `O=C(Nc1ccc2c(C(=O)c3ccccc3)c(O)n(O)c2c1)c1ccc(Cl)cc1Cl` it was 38 µM; in that of `O=C(Nc1ccc2c(C(=O)c3ccccc3)c(O)n(O)c2c1)c1cccs1`, 20 µM; in that of `CCC(=O)c1c(O)n(O)c2cc(NC(=O)/C=C/c3ccccc3Cl)ccc12`, 8 µM.
Still for that read-out and setting: in the case of `O=C(Nc1ccc2c(C(=O)c3ccccc3)c(O)n(O)c2c1)NC1CCCCC1` it was 50 µM.
`COCON1C(=O)C(CC(C)C)=N/C(=C\C(C)C)C1=O` displayed a 50% inhibitory concentration (IC50) in test [4] of more than 355 µM.
The molecule `CC(=O)c1c(O)n(O)c2cc(NC(=O)/C=C/c3ccccc3Cl)ccc12` gave an IC50 in test [2] of 26 µM.
As to `CCC(=O)c1c(O)n(O)c2cc(NC(=O)Nc3ccccc3)ccc12`, half-maximal inhibition in test [2] (IC50) was put at 40 µM.
The molecule `NN1C(=O)Cc2ccccc2C1=O` came in with a concentration for half-maximal inhibition (IC50) in test [4] of 800 µM.
The molecule `O=C(Nc1ccccc1)Nc1ccc2c(C(=O)c3ccccc3)c(O)n(O)c2c1` had an IC50 in test [2] of 29 µM.
In the case of `O=C(Nc1cccc(C(=O)O)c1)Nc1ccc2c(C(=O)c3ccccc3)c(O)n(O)c2c1`, the IC50 in test [1] was determined as 6 µM; in test [2], 3 µM. The EC50 in test [3] was more than 100 µM.
Turning to `O=C1c2ccccc2C(=O)N1O`, in test [4], the half-maximal inhibitory concentration (IC50) is more than 500 µM.
In turn, `CC(=O)c1c(O)n(O)c2cc(NC(=O)c3cccs3)ccc12` registered an IC50 in test [2] of 40 µM.
In the case of `CCc1cc(OC)c(OC)c(C(=O)NC[C@@H]2CCCN2CC)c1OC`, in test [2], the IC50 worked out at 32 µM.
In turn, `O=C(Nc1ccc2c(C(=O)c3ccccc3)c(O)n(O)c2c1)c1cnc2ccccc2n1` returned an IC50 in test [2] of 17 µM.
Consider `O=C(Nc1ccc2c(C(=O)c3ccccc3)c(O)n(O)c2c1)c1ccccc1`, for which the IC50 in test [1] amounted to 56 µM; in test [2], 10 µM. The same molecule registered a half-maximal effective concentration (EC50) in test [3] of more than 90 µM.
Consider `O=C(c1ccccc1)c1c(O)n(O)c2cc(NC(=O)C3CCCCC3)ccc12`, for which the half-inhibitory concentration (IC50) in test [2] was determined as 18 µM.
With `CC(=O)c1c(O)n(O)c2cc(NC(=O)Nc3cccc(C(=O)O)c3)ccc12`, half-maximal inhibition in test [2] (IC50) was put at 14 µM.
The same measure, in the same setting: next, `CCC(=O)c1c(O)n(O)c2cc(NC(=O)Nc3ccccc3Cl)ccc12`: 50 µM.
For `O=C1Cc2ccccc2CC(=O)N1O`, in test [4], the IC50 is more than 1000 µM.
In test [2], `CCC(=O)c1c(O)n(O)c2cc(NC(=O)Nc3cccc(C(=O)O)c3)ccc12` came in with an IC50 of 10 µM.
`O=C1CCc2ccccc2C(=O)N1O`: the IC50 in test [4] is more than 1000 µM.
In test [2], `CC(=O)c1c(O)n(O)c2cc(NC(=O)c3cnc4ccccc4n3)ccc12` came in with an IC50 of 11 µM.
In the case of `O=C(Nc1ccc2c(C(=O)c3ccccc3)c(O)n(O)c2c1)c1ccc2ccccc2c1`, the half-inhibitory concentration (IC50) in test [1] is 29 µM; in test [2], 8 µM. This molecule had a half-maximal effective concentration (EC50) in test [3] of more than 40 µM.
`CC(C)/C=C1\N=C(CC(C)C)C(=O)N(O)C1=O` showed an IC50 in test [4] of 5.5 µM.
For the molecule `Cc1cc(C(=O)Nc2ccc3c(C(=O)c4ccccc4)c(O)n(O)c3c2)no1`, the IC50 in test [2] is 9.5 µM. The molecule also displayed an EC50 in test [3] of more than 100 µM.
In the case of `O=c1[nH]c2nccnc2c(=O)n1O`, the IC50 in test [4] was determined as 95 µM.
In test [4], `CON1C(=O)Cc2ccccc2C1=O` gave a concentration for half-maximal inhibition (IC50) of 710 µM.
`O=C(c1ccccc1)c1c(O)n(O)c2cc(NS(=O)(=O)c3cccs3)ccc12`: the IC50 in test [2] worked out at 48 µM.
In turn, `O=C(NO)c1ccccc1` [BENZOHYDROXAMATE] came in with a 50% inhibitory concentration (IC50) in test [4] of more than 500 µM.
Molecule `CCC(=O)c1c(O)n(O)c2cc(NC(=O)c3cccs3)ccc12` had a 50% inhibitory concentration (IC50) in test [2] of 35 µM.
Molecule `CC(C)CC1=N/C(=C\c2ccc(F)cc2)C(=O)NC1=O` gave a half-maximal inhibitory concentration (IC50) in test [4] of more than 365 µM.
